Source: PubChem BioAssay (The Scripps Research Institute Molecular Screening Center)
Hits are enriched below; roughly 3.3% of the tested compounds scored in any of these assays.
HTRA1 inhibitor: HTRA1 serine protease inhibitors, primary screen, biochemical, fluorescence polarization, HTS; inhibition, % at 5.96 µM; recombinant HTRA1, FP-rhodamine activity-based probe; 0.5% of 340,000 active; Q92743; in the data active = inhibition above about 36%;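 also: 0% = enzyme with DMSO and 100% = wells lacking enzyme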
rCAG RNA binder: binders of r(CAG) RNA repeats, primary screen, biochemical, fluorescence. r(CAG) RNA repeat, TO-PRO-1 dye displacement fluorescence. inhibition, % at 3 µM. 1.3% of 370,000 active;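 active = inhibition above the plate cutoff, the mean of all test compounds on that plate plus 3 SD, cut at about 35% in these data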;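 also: 0% = DMSO alone and 100% = 100 µM mitoxantrone as full dye displacement; higher means more dye released from RNA so lower well fluorescence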
PRMT1 FP inh: PRMT1 methyltransferase inhibitors, primary screen, biochemical, fluorescence polarization; Protein arginine N-methyltransferase 1 (Homo sapiens), Q99873; recombinant PRMT1, activity-based probe fluorescence polarization; inhibition, % at 2.79 µM; 1.3% of 370,000 active;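 active = inhibition above about 21% made by adding two undisclosed values, limit read from the data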
SIAE primary: human SIAE inhibitors, primary screen, biochemical, fluorescence polarization, FP-Rh probe, 1536-well HTS. Sialate O-acetylesterase (Homo sapiens), Q9HAT2. SIAE FP-Rh probe binding. inhibition, % at 9.66 µM. 0.69% of 370,000 active. AID 1053197, 2014;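 active = inhibition above a cutoff: mean of compounds within the control limits plus 3 SD of those, cut at about 17% in these data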;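 also: 0% = plate median of compound wells and 100% = probe without SIAE protein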
ABHD4 inh: ABHD4 inhibitors, primary screen, biochemical, fluorescence polarization, mouse; (Lyso)-N-acylphosphatidylethanolamine lipase (Mus musculus), Q8VD66; purified mABHD4, FP-Rh probe fluorescence polarization; inhibition, % at 8.92 µM; 0.54% of 370,000 active;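 active = inhibition exceeding the mean over every tested compound plus 3 SD, cut at about 30% in these data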;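 also: 0% = plate median of compound wells and 100% = S159A mutant with DMSO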
Target sequence (Q8VD66 whole entry, looked up): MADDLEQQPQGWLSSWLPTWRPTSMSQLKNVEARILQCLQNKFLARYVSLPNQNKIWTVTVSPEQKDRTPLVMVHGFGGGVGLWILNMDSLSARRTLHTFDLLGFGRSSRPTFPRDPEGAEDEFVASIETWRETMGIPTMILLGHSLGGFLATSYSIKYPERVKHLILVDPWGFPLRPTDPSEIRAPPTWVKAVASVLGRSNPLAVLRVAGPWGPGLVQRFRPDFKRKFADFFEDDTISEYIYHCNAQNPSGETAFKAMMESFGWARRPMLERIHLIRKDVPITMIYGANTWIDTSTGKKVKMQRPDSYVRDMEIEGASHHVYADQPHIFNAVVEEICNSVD
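Material: mouse ABHD4 enzyme, wild type; Benchmarks: S159A mutant high control, sample median low control; Buffer or medium: HEPES pH 7.0, NaCl, Pluronic buffer; Signal: fluorescence polarization; Read-out: percent inhibition of probe binding, normalized to plate controls; Timing: pre-incubation 45 min, probe exposure 60 min, at 25 °C; Dosing: 8.92 µM, single dose.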
rCAG binder conf: small molecules binding CAG repeat RNA – biochemical, fluorescence, confirmation; shares compounds with rCAG RNA binder; r(CAG) RNA repeat, TO-PRO-1 dye displacement fluorescence; inhibition, % at 3 µM; 70% of 4,300 active;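 active = inhibition above a per-plate cutoff, the mean inhibition of sample wells plus 3 SD, cut at about 35% in these data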;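 also: loss of TO-PRO-1 fluorescence as compound displaces dye from 1x1 AA loop RNA; 0% = DMSO only wells and 100% = 100 µM mitoxantrone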
DNA CAG counter: displacement of TO-PRO-1 from CAG DNA duplex, counter-screen for rCAG RNA repeat binder project, biochemical, fluorescence, TO-PRO-1 dye, d(CAG) DNA oligo. 94% of 4,300 active. d(CAG) DNA oligo TO-PRO-1 dye displacement. shares compounds with rCAG RNA binder. inhibition, % at 3 µM;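 active = inhibition above its plate's cutoff, the mean test-well inhibition plus 3 SD, cut at about 4.8% in these data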;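 also: 0% = DNA dye mix with DMSO and 100% = 100 µM mitoxantrone; hits displace the dye from DNA and so lower well fluorescence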
An asterisk follows results filed as active; / = not tested or not shown.

SMILES	HTRA1 inhibitor	rCAG RNA binder	PRMT1 FP inh	SIAE primary	ABHD4 inh	rCAG binder conf	DNA CAG counter
CC(=O)C1=C(O)C(=O)N(Cc2ccccc2)C1c1ccc([N+](=O)[O-])cc1 (stereo unspecified)	5	6	3	0	4	/	/
Cc1onc(-c2c(F)cccc2Cl)c1C(=O)Oc1ccccc1	/	-1	-1	-1	-7	/	/
c1ccc(Nc2ccc3c4c(cccc24)CC3)cc1	-3	8	3	-21	-54	/	/
COc1cccc(CN2CCC2(C)C(=O)NCCc2ccccn2)c1OC (stereo unspecified)	/	0	-6	-4	-2	/	/
C=CCN=C1NC(c2ccc(Cl)cc2)C(C(=O)OC)=C(C)N1Cc1ccccc1C(F)(F)F (stereo unspecified)	/	4	-5	-1	3	/	/
Nc1ccn([C@@H]2O[C@H](C(=O)N[C@H](Cc3ccccc3)C(=O)NCC(=O)N3CCOCC3)[C@@H](O)[C@H]2O)c(=O)n1	/	3	-4	-2	2	/	/
COc1cc(CNc2ccc3[nH]c(=O)[nH]c3c2)ccc1OCC(=O)NC(C)(C)C	-1	-8	6	5	5	/	/
N#Cc1c(-c2ccc(Cl)cc2)cc(-c2ccccc2)nc1SCC(=O)O	-77	76*	-1	-9	-21	84*	53*
CC(=O)c1cc(-c2ccc3[nH]ccc3c2)c(=O)n2c1CCC2	/	4	2	-1	1	/	/
O=C(CCc1ccccc1)Nc1cc2c3c(c1)CCC(=O)N3CCC2	4	42*	1	3	4	8	1
Cc1noc(NS(=O)(=O)c2ccc(NC(=O)CSc3nc4c(cc3C#N)CCCC4)cc2)c1C	-7	41*	7	1	3	33	11*
O=C(/C=C/c1ccc(Br)cc1)c1ccco1	-10	1	5	3	-5	/	/
O=C(COC(=O)C1=COCCO1)NC1CCCCCCC1	-1	-5	-5	3	3	/	/
COC(=O)C[C@H]1CC[C@H]2[C@@H](COc3ccc(NC(=O)Nc4ccccc4)cc3C(=O)N2C)O1	/	1	1	0	0	/	/
O=C(N[C@@H](Cc1cccnc1)C(=O)N1CCC[C@H]1C(=O)NCc1ccccc1)c1ccc(Cl)cc1Cl	/	2	-1	0	-4	/	/
CC(=O)Oc1ccc(C(=O)O)cc1OC(C)=O	2	1	-2	9	2	/	/
COCCCNC(=O)C[C@H]1C[C@@]2(C(=O)OC)C(=C[C@H](C(C)(C)C)O[C@@H]2C)N(Cc2ccco2)C1=O	/	-2	3	-5	0	/	/
CCCC(C)C(=O)NC1CCCCN(Cc2ccccc2C)C1=O (stereo unspecified)	/	-1	-3	3	4	/	/
N#C/C(=C\c1ccccc1OCc1ccc(C(=O)O)cc1)C(=O)Nc1ccc(O)cc1	0	44*	1	-19	6	34	10*
Cc1ccc(CNC(=O)C2CC(c3ccccc3C(F)(F)F)=NO2)o1 (stereo unspecified)	-5	38*	8	2	4	5	3
COc1ccc(Cc2nnc(SCC(=O)Nc3cc(Cl)ccc3OC)[nH]c2=O)cc1	-12	51*	4	-14	-6	50*	16*
Cc1ccc(NC(=O)C(C)OC(=O)c2ccc(NS(=O)(=O)c3ccc(F)c(F)c3)cc2)cc1 (stereo unspecified)	-28	58*	-2	-12	-13	67*	20*
CC(C)Sc1nsc2nc(=O)c(/C=C3\C=Nc4ccccc43)c(N)n12	-26	44*	-5	-25	-8	79*	44*
COc1cccc(-c2nc(NC(C)(C)C)c3ccccc3n2)c1O	-13	14	-4	15	11	/	/
COc1ccc(-c2nn(-c3ccccc3)cc2C(=O)Nc2cccc(C(=O)O)c2)cc1[N+](=O)[O-]	-29	71*	4	-53	-19	61*	24*
SMILES	HTRA1 inhibitor	rCAG RNA binder	PRMT1 FP inh	SIAE primary	ABHD4 inh	rCAG binder conf	DNA CAG counter
O=C1NC(=S)S/C1=C\c1cc2ccccc2nc1N1CCCCC1	-13	37*	0	0	-18	87*	61*
CCOC(=O)c1c(-c2ccccc2)csc1NC(=O)/C(C#N)=C\c1ccc(O)c(OC)c1	-33	49*	-10	6	-8	64*	36*
CCCS(=O)(=O)c1c(S(=O)(=O)CCC)c2c(N)cccn2c1C(=O)c1ccc(Br)cc1	-2	52*	14	-6	9	21	11*
CCOC(=O)[C@@]12CN(C(=O)OC(C)(C)C)CC=C1N(Cc1ccc(OC)cc1)C(=O)[C@H]2CC(=O)N1CCN(C(=O)C2CC2)CC1	/	0	-3	-1	-4	/	/
O=C(Cc1nnc(NC(=O)c2ccccc2)s1)N/N=C/c1cccc(O)c1	-3	11	0	-42	-11	/	/
COc1ccc(C(=O)/C=C/c2ccc(O)cc2)c(O)c1C/C=C(\C)CCC=C(C)C	-39	69*	5	-8	-21	65*	28*
CCOC(=O)C(C)Oc1ccc(OCc2ccccc2)cc1 (stereo unspecified)	-4	-6	-1	2	-3	/	/
CCOc1ccc2nc(NS(=O)(=O)Cc3ccccc3)sc2c1	0	44*	6	-1	-6	29	10*
CCc1nnc(NS(=O)(=O)c2ccc(NC(=O)c3cccc4ccccc34)cc2)s1	-24	64*	0	-2	-26	44*	16*
CC(C)(C)c1ccc(S(=O)(=O)N2CCC(C(=O)N3CCN(C4CCCCC4)CC3)CC2)cc1	/	2	-2	10	5	/	/
C#CCN1C(=O)[C@]2(NCCc3c2[nH]c2ccc(OC)cc32)c2cc(F)ccc21	/	2	0	0	4	/	/
COc1cc(C(=O)Nc2ccc(S(=O)(=O)Nc3cnc4ccccc4n3)cc2)cc(OC)c1OC	4	40*	3	-12	-6	33	6.8*
O=C(COc1cc2oc(=O)cc(-c3ccccc3)c2cc1Cl)NC(Cc1c[nH]c2ccc(O)cc12)C(=O)O (stereo unspecified)	5	42*	4	3	11	62*	24*
